System: not listed separately
Test: Cytotoxicity against human MT4 cells after 96 hrs by MTT assay
Assay type: cell-based
Settings: not given
Procedure, shortened: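 Exponentially growing MT-4 cells seeded at 1×10^5 cells/mL in RPMI-1640 with 10% FBS, penicillin and streptomycin. Incubated with serial compound dilutions at 37 °C, 5% CO2 for 96 h; viability by MTT. CC50 by linear regression relative to untreated controls; mean of three independent determinations.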

Structure (SMILES)	CC50 at 96 h [µM]
c1cnc2cc3[nH]nnc3cc2c1	40
Clc1c2ncccc2cc2nc(-c3ccccc3)[nH]c12	29
Clc1ccc(-c2nc3cc4cccnc4cc3[nH]2)cc1	100
O=[N+]([O-])c1c2cccnc2c(Cl)c2[nH]nnc12	> 100
Clc1c2ncccc2cc2nc(C3CCCCC3)[nH]c12	57
CCc1nc2cc3cccnc3c(Cl)c2[nH]c1=O	51

System: Human immunodeficiency virus 1
Test: Antiviral activity against HIV1 3B infected in human MT4 cells assessed as inhibition of virus-induced cytopathogenicity after 4 days by MTT assay
Assay type: functional, organism-based
Settings: Human immunodeficiency virus 1, 3B, MT4, 96 h
Procedure, shortened: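 MT-4 cells (1×10^4 per well) were infected with HIV-1 IIIB at 100 CCID50, m.o.i. 0.01, together with serial compound dilutions. Viability was read by MTT after 4 days at 37 °C. EC50 was taken by linear regression versus untreated controls. Mean of three determinations.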

Structure (SMILES)	EC50 [µM]
c1cnc2cc3[nH]nnc3cc2c1	> 40
Clc1c2ncccc2cc2nc(-c3ccccc3)[nH]c12	> 29
Clc1ccc(-c2nc3cc4cccnc4cc3[nH]2)cc1	> 100
O=[N+]([O-])c1c2cccnc2c(Cl)c2[nH]nnc12	> 100
Clc1c2ncccc2cc2nc(C3CCCCC3)[nH]c12	> 57
CCc1nc2cc3cccnc3c(Cl)c2[nH]c1=O	> 51

System: not listed separately
Test: Cytotoxicity against MDBK cells after 48 to 96 hrs by MTT assay
Assay type: cell-based, Bos taurus
Settings: cattle
Procedure, shortened: (§1)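 MDBK seeded at 6×10^5 and BHK at 1×10^6 cells/mL in MEM-Earle's with L-glutamine, 1 mM pyruvate, kanamycin, plus 10% horse serum (MDBK) or 10% FBS (BHK). Cells were grown at 37 °C, 5% CO2 with serial compound dilutions (DMSO stocks diluted in medium). Viability by MTT after 48–96 h. CC50 was taken by linear regression versus untreated controls; three independent determinations.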

Structure (SMILES)	CC50 [µM]
c1cnc2cc3[nH]nnc3cc2c1	> 100
Clc1c2ncccc2cc2nc(-c3ccccc3)[nH]c12	65
Clc1ccc(-c2nc3cc4cccnc4cc3[nH]2)cc1	> 100
O=[N+]([O-])c1c2cccnc2c(Cl)c2[nH]nnc12	> 100
Clc1c2ncccc2cc2nc(C3CCCCC3)[nH]c12	73
CCc1nc2cc3cccnc3c(Cl)c2[nH]c1=O	75

System: not listed separately
Test: Antiviral activity against Bovine viral diarrhea virus 1-NADL infected in MDBK cells assessed as inhibition of virus-induced cytopathogenicity after 3 to 4 days by MTT assay
Assay type: functional, cell-based
Settings: Bovine viral diarrhea virus isolates and strains
Procedure, shortened: (§2)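 Host cells were seeded in 96-well plates at 3×10^4 cells/well (MDBK) or 5×10^4 cells/well (BHK-21) and grown to confluent monolayers overnight. They were infected at m.o.i. 0.01 in maintenance MEM with 0.5% inactivated FBS. Serial compound dilutions were added after 1 h. Viability was read by MTT after 3–4 days at 37 °C. EC50 was taken by linear regression against untreated controls. Mean of three determinations.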

Structure (SMILES)	EC50 [µM]
c1cnc2cc3[nH]nnc3cc2c1	> 100
Clc1c2ncccc2cc2nc(-c3ccccc3)[nH]c12	4
Clc1ccc(-c2nc3cc4cccnc4cc3[nH]2)cc1	18
O=[N+]([O-])c1c2cccnc2c(Cl)c2[nH]nnc12	23
Clc1c2ncccc2cc2nc(C3CCCCC3)[nH]c12	19
CCc1nc2cc3cccnc3c(Cl)c2[nH]c1=O	6.5

System: not listed separately
Test: Cytotoxicity against BHK21 cells after 48 to 96 hrs by MTT assay
Assay type: cell-based, Mesocricetus auratus, BHK-21
Settings: hamster
Procedure, shortened: as §1

Structure (SMILES)	CC50 [µM]
c1cnc2cc3[nH]nnc3cc2c1	> 100
Clc1c2ncccc2cc2nc(-c3ccccc3)[nH]c12	35
Clc1ccc(-c2nc3cc4cccnc4cc3[nH]2)cc1	> 100
O=[N+]([O-])c1c2cccnc2c(Cl)c2[nH]nnc12	> 100
Clc1c2ncccc2cc2nc(C3CCCCC3)[nH]c12	26
CCc1nc2cc3cccnc3c(Cl)c2[nH]c1=O	95

System: Yellow fever virus
Test: Antiviral activity against Yellow fever virus 17D Stamaril Pasteur J07B01 infected in hamster BHK21 cells assessed as inhibition of virus-induced cytopathogenicity after 3 to 4 days by MTT assay
Assay type: functional, cell-based
Settings: Stamaril Pasteur J07B01, BHK-21
Procedure, shortened: as §2

Structure (SMILES)	EC50 [µM]
c1cnc2cc3[nH]nnc3cc2c1	> 100
Clc1c2ncccc2cc2nc(-c3ccccc3)[nH]c12	> 35
Clc1ccc(-c2nc3cc4cccnc4cc3[nH]2)cc1	> 100
O=[N+]([O-])c1c2cccnc2c(Cl)c2[nH]nnc12	> 100
Clc1c2ncccc2cc2nc(C3CCCCC3)[nH]c12	> 26
CCc1nc2cc3cccnc3c(Cl)c2[nH]c1=O	> 95

System: Reovirus sp.
Test: Antiviral activity against Reovirus type-1 3651 infected in hamster BHK21 cells assessed as inhibition of virus-induced cytopathogenicity after 3 to 4 days by MTT assay
Assay type: functional, organism-based
Settings: Reovirus sp., 3651, BHK-21
Procedure, shortened: as §2

Structure (SMILES)	EC50 [µM]
c1cnc2cc3[nH]nnc3cc2c1	> 100
Clc1c2ncccc2cc2nc(-c3ccccc3)[nH]c12	10
Clc1ccc(-c2nc3cc4cccnc4cc3[nH]2)cc1	> 100
O=[N+]([O-])c1c2cccnc2c(Cl)c2[nH]nnc12	> 100
Clc1c2ncccc2cc2nc(C3CCCCC3)[nH]c12	> 26
CCc1nc2cc3cccnc3c(Cl)c2[nH]c1=O	36

System: not listed separately
Test: Cytotoxicity against african green monkey Vero 76 cells after 48 to 96 hrs by crystal violet staining
Assay type: cell-based
Settings: chlorocebus sabaeus
Procedure, shortened: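 Vero-76 cells were seeded at 4×10^5 cells/mL in D-MEM with L-glutamine, kanamycin and 10% FBS, then exposed to serial compound dilutions at 37 °C, 5% CO2 for 48–96 h. Viability was read by crystal violet staining. 50% cytotoxic concentration by linear regression relative to untreated controls; mean of three independent determinations.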

Structure (SMILES)	CC50 [µM]
c1cnc2cc3[nH]nnc3cc2c1	> 100
Clc1c2ncccc2cc2nc(-c3ccccc3)[nH]c12	> 100
Clc1ccc(-c2nc3cc4cccnc4cc3[nH]2)cc1	> 100
O=[N+]([O-])c1c2cccnc2c(Cl)c2[nH]nnc12	> 100
Clc1c2ncccc2cc2nc(C3CCCCC3)[nH]c12	> 100
CCc1nc2cc3cccnc3c(Cl)c2[nH]c1=O	100

System: Coxsackievirus B5
Test: Antiviral activity against Human coxsackievirus B5 Ohio-1 infected in african green monkey Vero 76 cells assessed as reduction of virus-induced plaque formation after 3 days using crystal violet staining
Assay type: functional, organism-based
Settings: Enterovirus B, Ohio-1, Vero, 72 h

Structure (SMILES)	EC50 [µM]
c1cnc2cc3[nH]nnc3cc2c1	> 100
Clc1c2ncccc2cc2nc(-c3ccccc3)[nH]c12	36
Clc1ccc(-c2nc3cc4cccnc4cc3[nH]2)cc1	43
O=[N+]([O-])c1c2cccnc2c(Cl)c2[nH]nnc12	> 100
Clc1c2ncccc2cc2nc(C3CCCCC3)[nH]c12	43
CCc1nc2cc3cccnc3c(Cl)c2[nH]c1=O	> 100

System: Poliovirus 1
Test: Antiviral activity against Human poliovirus 1 strain Sabin Chat infected in african green monkey Vero 76 cells assessed as virus-induced reduction of plaque formation after 2 days using crystal violet staining
Assay type: functional, cell-based
Settings: Enterovirus C, 48 h

Structure (SMILES)	EC50 [µM]
c1cnc2cc3[nH]nnc3cc2c1	> 100
Clc1c2ncccc2cc2nc(-c3ccccc3)[nH]c12	53
Clc1ccc(-c2nc3cc4cccnc4cc3[nH]2)cc1	> 100
O=[N+]([O-])c1c2cccnc2c(Cl)c2[nH]nnc12	> 100
Clc1c2ncccc2cc2nc(C3CCCCC3)[nH]c12	80
CCc1nc2cc3cccnc3c(Cl)c2[nH]c1=O	> 100

System: Human orthopneumovirus
Test: Antiviral activity against Human respiratory syncytial virus A2 infected in african green monkey Vero 76 cells assessed as reduction of virus-induced plaque formation after 5 days using crystal violet staining
Assay type: functional, organism-based
Settings: 120 h

Structure (SMILES)	EC50 [µM]
c1cnc2cc3[nH]nnc3cc2c1	> 100
Clc1c2ncccc2cc2nc(-c3ccccc3)[nH]c12	> 100
Clc1ccc(-c2nc3cc4cccnc4cc3[nH]2)cc1	> 100
O=[N+]([O-])c1c2cccnc2c(Cl)c2[nH]nnc12	> 100
Clc1c2ncccc2cc2nc(C3CCCCC3)[nH]c12	> 100
CCc1nc2cc3cccnc3c(Cl)c2[nH]c1=O	18

System: Vesicular stomatitis Indiana virus
Test: Antiviral activity against clinical isolate Vesicular stomatitis Indiana virus infected in african green monkey Vero 76 cells assessed as reduction of virus-induced plaque formation after 2 days using crystal violet staining
Assay type: functional, organism-based
Settings: 48 h

Structure (SMILES)	EC50 [µM]
c1cnc2cc3[nH]nnc3cc2c1	> 100
Clc1c2ncccc2cc2nc(-c3ccccc3)[nH]c12	> 100
Clc1ccc(-c2nc3cc4cccnc4cc3[nH]2)cc1	> 100
O=[N+]([O-])c1c2cccnc2c(Cl)c2[nH]nnc12	> 100
Clc1c2ncccc2cc2nc(C3CCCCC3)[nH]c12	≥ 100
CCc1nc2cc3cccnc3c(Cl)c2[nH]c1=O	35

System: not listed separately
Test: Antiviral activity against Vaccinia virus Lister Elstree infected in african green monkey Vero 76 cells assessed as reduction of virus-induced plaque formation after 3 days using crystal violet staining
Assay type: functional, cell-based
Settings: 72 h

Structure (SMILES)	EC50 [µM]
c1cnc2cc3[nH]nnc3cc2c1	> 100
Clc1c2ncccc2cc2nc(-c3ccccc3)[nH]c12	> 100
Clc1ccc(-c2nc3cc4cccnc4cc3[nH]2)cc1	> 100
O=[N+]([O-])c1c2cccnc2c(Cl)c2[nH]nnc12	> 100
Clc1c2ncccc2cc2nc(C3CCCCC3)[nH]c12	≥ 100
CCc1nc2cc3cccnc3c(Cl)c2[nH]c1=O	> 100

System: Human alphaherpesvirus 1
Test: Antiviral activity against Human herpesvirus 1 strain KOS infected in african green monkey Vero 76 cells assessed as reduction of virus-induced plaque formation after 3 days using crystal violet staining
Assay type: functional, organism-based
Settings: Human alphaherpesvirus 1, KOS, 72 h

Structure (SMILES)	EC50 [µM]
c1cnc2cc3[nH]nnc3cc2c1	> 100
Clc1c2ncccc2cc2nc(-c3ccccc3)[nH]c12	> 100
Clc1ccc(-c2nc3cc4cccnc4cc3[nH]2)cc1	> 100
O=[N+]([O-])c1c2cccnc2c(Cl)c2[nH]nnc12	> 100
Clc1c2ncccc2cc2nc(C3CCCCC3)[nH]c12	> 100
CCc1nc2cc3cccnc3c(Cl)c2[nH]c1=O	> 100
